In ChEMBL document CHEMBL4811308, “Design, synthesis and broad spectrum antibreast cancer activity of diarylindoles via induction of apoptosis in aggressive breast cancer cells” (Bioorg Med Chem, 2021):

Columns and labels:
Format in all cases: organism-based
[1] = Acute toxicity in Swiss albino mouse assessed as ALP level at 5 mg/kg, po administered once and observed for 7 days (reference value: 123.22 +/- 16.04 U/L); details: in vivo, 168 h, time 7 day
[2] = Acute toxicity in Swiss albino mouse assessed as SGPT level at 5 mg/kg, po administered once and observed for 7 days (reference value: 12.65 +/- 2.98 U/L); details: in vivo, 168 h, time 7 day
[3] = Acute toxicity in Swiss albino mouse assessed as ALP level at 50 mg/kg, po administered once and observed for 7 days (reference value: 123.22 +/- 16.04 U/L); details: in vivo, 168 h, time 7 day
[4] = Acute toxicity in Swiss albino mouse assessed as absolute brain weight at 5 to 300 mg/kg, po administered once and observed for 7 days; details: in vivo, 168 h, dose 5-300 mg/kg, time 7 day
Method in brief: (§1)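 Acute oral toxicity per OECD guideline 423; mice 20–25 g, 3 male + 3 female per group, acclimatized 7 days at 22 ± 5 °C, 12 h light/dark. Compound dissolved in minimal DMSO, diluted in 0.7% CMC, single oral dose of 5, 50 or 300 mg/kg; controls given vehicle only. Clinical signs checked hourly on dosing day, then daily. Samples and body weights taken on day 7.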

[5] = Acute toxicity in Swiss albino mouse assessed as creatinine level at 300 mg/kg, po administered once and observed for 7 days (reference value: 0.11 +/- 0.03 mg/dL); details: in vivo, 168 h, time 7 day
[6] = Acute toxicity in Swiss albino mouse assessed as relative heart weight at 5 to 300 mg/kg, po administered once and observed for 7 days; details: in vivo, 168 h, dose 5-300 mg/kg, time 7 day; method in brief: as §1
[7] = Acute toxicity in Swiss albino mouse assessed as WBC level at 50 mg/kg, po administered once and observed for 7 days (reference value: 8.55 +/- 2.71 /mm3); details: in vivo, 168 h, time 7 day
[8] = Acute toxicity in Swiss albino mouse assessed as SGPT level at 50 mg/kg, po administered once and observed for 7 days (reference value: 12.65 +/- 2.98 U/L); details: in vivo, 168 h, time 7 day
[9] = Acute toxicity in Swiss albino mouse assessed as effect on response of organism at 5 to 300 mg/kg, po administered once and observed for 7 days; details: in vivo, 168 h, dose 5-300 mg/kg, time 7 day; method in brief: as §1
[10] = Acute toxicity in Swiss albino mouse assessed as body weight at 5 mg/kg, po administered once and observed for 7 days (reference value: 22.75 +/- 0.93 gm); details: in vivo, 168 h, time 7 day
[11] = Acute toxicity in Swiss albino mouse assessed as cholesterol level at 300 mg/kg, po administered once and observed for 7 days (reference value: 122.05 +/- 8.12 mg/dl); details: in vivo, 168 h, time 7 day
[12] = Acute toxicity in Swiss albino mouse assessed as protein level at 50 mg/kg, po administered once and observed for 7 days (reference value: 2.01 +/- 0.11 mg/ml); details: in vivo, 168 h, time 7 day
[13] = Acute toxicity in Swiss albino mouse assessed as RBC level at 5 mg/kg, po administered once and observed for 7 days (reference value: 9.21 +/- 0.32 /mm3); details: in vivo, 168 h, time 7 day
[14] = Acute toxicity in Swiss albino mouse assessed as absolute kidney weight at 5 to 300 mg/kg, po administered once and observed for 7 days; details: in vivo, 168 h, dose 5-300 mg/kg, time 7 day; method in brief: as §1
[15] = Acute toxicity in Swiss albino mouse assessed as relative brain weight at 5 to 300 mg/kg, po administered once and observed for 7 days; details: in vivo, 168 h, dose 5-300 mg/kg, time 7 day; method in brief: as §1
[16] = Acute toxicity in Swiss albino mouse assessed as hemoglobin level at 300 mg/kg, po administered once and observed for 7 days (reference value: 17.35 +/- 0.3 gm/dl); details: in vivo, 168 h, time 7 day
[17] = Acute toxicity in Swiss albino mouse assessed as RBC level at 300 mg/kg, po administered once and observed for 7 days (reference value: 9.21 +/- 0.32 /mm3); details: in vivo, 168 h, time 7 day
[18] = Acute toxicity in Swiss albino mouse assessed as relative kidney weight at 5 to 300 mg/kg, po administered once and observed for 7 days; details: in vivo, 168 h, dose 5-300 mg/kg, time 7 day; method in brief: as §1
[19] = Acute toxicity in Swiss albino mouse assessed as effect on posture at 5 to 300 mg/kg, po administered once and observed for 7 days; details: in vivo, 168 h, dose 5-300 mg/kg, time 7 day; method in brief: as §1
[20] = Acute toxicity in Swiss albino mouse assessed as absolute heart weight at 5 to 300 mg/kg, po administered once and observed for 7 days; details: in vivo, 168 h, dose 5-300 mg/kg, time 7 day; method in brief: as §1
[21] = Acute toxicity in Swiss albino mouse assessed as bilirubin level at 50 mg/kg, po administered once and observed for 7 days (reference value: 0.44 +/- 0.06 mg/dl); details: in vivo, 168 h, time 7 day

| SMILES | Activity [1] [U/L] | Activity [2] [U/L] | Activity [3] [U/L] | Activity [4] | Activity [5] [mg/dL] | Activity [6] | Activity [7] [thousands/mm3] | Activity [8] [U/L] | Activity [9] | Activity [10] [g] | Activity [11] [mg/dL] | Activity [12] [mg/mL] | Activity [13] [million/mm3] | Activity [14] | Activity [15] | Activity [16] [g/dL] | Activity [17] [million/mm3] | Activity [18] | Activity [19] | Activity [20] | also measured |
| --- | --- | --- | --- | --- | --- | --- | --- | --- | --- | --- | --- | --- | --- | --- | --- | --- | --- | --- | --- | --- | --- |
| COc1ccc2c(c1)c(Cc1ccc(OCCN(C)C)cc1)c(-c1cc(OC)c(OC)c(OC)c1)n2Cc1ccc(OCCN(C)C)cc1 | 97.53 | 14.47 | 106.88 | Non-Toxic | 0.15 | Non-Toxic | 4.86 | 15.07 | Non-Toxic | 21.71 | 132.33 | 1.48 | 9.67 | Non-Toxic | Non-Toxic | 15.96 | 9.45 | Non-Toxic | Non-Toxic | Non-Toxic | Activity [21]: 0.35 mg/dL |
| COc1ccc2c(c1)c(Cc1ccc(OC(C)CN(C)C)cc1)c(-c1cc(OC)c(OC)c(OC)c1)n2Cc1ccc(OC(C)CN(C)C)cc1 (configuration not stated) | 87.76 | 11.82 | 84.85 | Non-Toxic | 0.14 | Non-Toxic | 7.5 | 18.69 | Non-Toxic | 21.6 | 108.72 | 1.28 | 9.12 | Non-Toxic | Non-Toxic | 15.54 | 7.96 | Non-Toxic | Non-Toxic | Non-Toxic | Activity [21]: 0.39 mg/dL |
